Assay results of several laboratories.

SMILES	target or system	test	test system	setting	measurement	value
CN1CCN(c2cnc3c(cc(C(=O)NCc4ccc(Cl)cc4)c(=O)n3CC(=O)N3CC(C)(F)C3)n2)C1=O	B-95-8	cell growth or viability, ATP luminescence		5 days	CC50	4.61 µM
COc1ccc2c(C[Se][C@@H]3O[C@H](CO)[C@H](O)[C@H](O)[C@H]3O)cc(=O)oc2c1	THP-1	cell growth or viability, WST-1		24 h	CC50	> 100 µM
CC1(F)CN(C(=O)Cn2c(=O)c(C(=O)NCc3ccc(Cl)cc3)cc3nc(N4CCNC4=O)cnc32)C1	B-95-8	cell growth or viability, ATP luminescence		5 days	CC50	3.59 µM
Cn1nc2c(=O)n(C3CC3)ncc2c1[C@](O)(c1cnc(C(F)(F)F)c(Cl)c1)C(F)(F)F		metabolic stability	male Sprague-Dawley rat, hepatocytes	0.5 µM, pH 7.4	hepatocyte CLint	0.9 µL/min/10⁶ cells
COC(=O)COc1c(Cc2cc(C(C)(C)CC(C)(C)C)cc(-n3nc4ccccc4n3)c2OCC(=O)OC)cc(C(C)(C)CC(C)(C)C)cc1-n1nc2ccccc2n1	MCF7	cell growth or viability, MTT		10 µM, 48 h	viability	4.9%
Cc1ccc(Cn2cc(C(=O)NN)c(=O)c3cc(Oc4ccccc4)ccc32)cc1		metabolic stability	male rat, liver microsomes	1 µM	microsomal CLint	< 11.6 µL/min/mg
CC(=O)OC[C@H]1O[C@@H]([Se]Cc2ccc3ccccc3n2)[C@H](OC(C)=O)[C@@H](OC(C)=O)[C@@H]1OC(C)=O	THP-1	cell growth or viability, WST-1		24 h	CC50	~50 µM
CN/C(=N/CCSCc1nc[nH]c1C)NC#N		metabolic stability	human, hepatocytes	0.5 µM, pH 7.4	hepatocyte CLint	2.15 µL/min/10⁶ cells
